Reference: ChEMBL document CHEMBL1139976, “Liver X receptor antagonists with a phthalimide skeleton derived from thalidomide-related glucosidase inhibitors” (Bioorg Med Chem Lett, 2007)
pIC50: −log10 of the molar value. The source made the active and inactive calls. No cut-off for these calls is given here.

Assays:
[1] = Inhibition of alpha glucosidase; parameters: species or system Homo sapiens
Summary of the method: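 The enzyme (25 mU/mL) was preincubated with a range of compound concentrations in 10 mM phosphate buffer, pH 7.2, at 37 °C for 10 min. p-Nitrophenyl-alpha-D-glucopyranoside was then added to 0.16 mM final and incubated 30 min at 37 °C. The reaction was basified with 0.5 M Na2CO3 and released p-nitrophenol read at 400 nm. IC50 values were derived.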

[2] = molecular target: T1, Oxysterols receptor LXR-alpha (Homo sapiens) (UniProt Q13133); experiment: Antagonist activity at human recombinant LXRalpha expressed in HEK293 cells assessed as inhibition of T0901317-induced transcriptional activation at 100 uM by luciferase assay; type: functional, cell-based
T1 sequence (whole entry): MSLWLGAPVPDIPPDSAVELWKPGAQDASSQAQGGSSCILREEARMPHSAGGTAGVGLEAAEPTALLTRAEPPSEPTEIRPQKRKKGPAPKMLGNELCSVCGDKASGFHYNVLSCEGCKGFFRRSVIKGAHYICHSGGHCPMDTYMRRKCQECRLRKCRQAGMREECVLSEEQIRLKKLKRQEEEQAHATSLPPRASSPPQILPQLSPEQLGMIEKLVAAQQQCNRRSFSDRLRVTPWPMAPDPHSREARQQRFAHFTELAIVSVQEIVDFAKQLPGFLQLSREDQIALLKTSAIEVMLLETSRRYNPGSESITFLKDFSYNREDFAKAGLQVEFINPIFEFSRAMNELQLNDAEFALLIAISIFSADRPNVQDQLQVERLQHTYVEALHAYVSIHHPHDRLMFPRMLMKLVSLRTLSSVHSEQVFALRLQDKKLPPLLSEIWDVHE
Summary of the method: (§1)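 GAL4 DNA-binding domain fused to human LXR (alpha or beta) as receptor plasmid, TK-MH100x4-LUC reporter, and CMX beta-galactosidase for normalization. HEK293 cells in DMEM with 5% FBS, 37 °C, 5% CO2. Transfected by calcium phosphate coprecipitation. Compounds added 8 h post-transfection together with 0.1 µM T0901317, whose response alone was set as 100%. Luciferase read on a luminometer. Three repeats, normalized averages.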

[3] = molecular target: T2, Oxysterols receptor LXR-beta (Homo sapiens) (UniProt P55055); experiment: Antagonist activity at human recombinant LXRbeta expressed in HEK293 cells assessed as inhibition of T0901317-induced transcriptional activation at 100 uM by luciferase assay; type: functional, cell-based; summary of the method: as §1
T2 sequence (whole entry): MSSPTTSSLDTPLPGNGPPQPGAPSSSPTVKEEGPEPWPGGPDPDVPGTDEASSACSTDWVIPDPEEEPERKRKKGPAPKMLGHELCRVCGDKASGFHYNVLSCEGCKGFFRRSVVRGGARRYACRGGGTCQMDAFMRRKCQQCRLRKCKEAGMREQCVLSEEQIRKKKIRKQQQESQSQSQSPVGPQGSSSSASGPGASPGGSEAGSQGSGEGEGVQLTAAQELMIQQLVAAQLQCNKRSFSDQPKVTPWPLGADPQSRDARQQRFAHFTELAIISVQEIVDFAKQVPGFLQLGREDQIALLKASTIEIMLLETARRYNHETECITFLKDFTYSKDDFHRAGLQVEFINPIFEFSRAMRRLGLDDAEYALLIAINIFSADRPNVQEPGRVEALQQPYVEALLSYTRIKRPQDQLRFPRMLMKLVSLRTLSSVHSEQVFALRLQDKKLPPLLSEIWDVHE

[4] = test system: HEK293; experiment: Cytotoxicity against HEK293 cells at 100 uM; type: cell-based; settings: human, hek293, 100 µM
[5] = species: Homo sapiens; experiment: Inhibition of dipeptidylpeptidase 4
[6] = species: Homo sapiens; experiment: Inhibition of maltase
[7] = molecular target: T3, Oxysterols receptor LXR-alpha (Homo sapiens, UniProt Q13133); experiment: Antagonist activity at human recombinant LXRalpha expressed in HEK293 cells assessed as inhibition of T0901317-induced transcriptional activation by luciferase assay; type: functional, cell-based
T3 sequence (Q13133 whole entry): T1 sequence (whole entry)

[8] = molecular target: T4, Oxysterols receptor LXR-beta (Homo sapiens, UniProt P55055); experiment: Antagonist activity at human recombinant LXRbeta expressed in HEK293 cells assessed as inhibition of T0901317-induced transcriptional activation by luciferase assay; type: functional, cell-based
T4 sequence (P55055 whole entry): T2 sequence (whole entry)

Row | Structure (SMILES) | pIC50 [1] | inhibition [2] | inhibition [3] | further results
1 | O=C1c2ccc(Cl)cc2C(=O)N1CCCCc1ccccc1 |  | 66% | 45% | 
2 | O=C1c2ccccc2C(=O)N1c1ccccc1CCc1ccccc1 | 4.79 |  |  | Activity [4]: 48%; Activity [5]: inactive; Activity [6]: inactive
3 | O=C1c2c(Cl)c(Cl)c(Cl)c(Cl)c2C(=O)N1CCCCCCCCCCc1ccccc1 | 5.17 |  |  | Activity [2]: inactive; Activity [3]: inactive
4 | CCCCCCc1ccccc1N1C(=O)c2ccccc2C1=O | 4.61 |  |  | Activity [4]: 57%; Activity [5]: inactive; Activity [6]: inactive; pIC50 [7]: 4.89; pIC50 [8]: 4.19
5 | CC(C)c1cccc(C(C)C)c1N1C(=O)c2ccccc2C1=S | 5.10 | 94% | 92% | Activity [4]: 73%; Activity [5]: Active; Activity [6]: Active
6 | O=C1c2c(Cl)c(Cl)c(Cl)c(Cl)c2C(=O)N1Cc1ccccc1 | 4.96 | 60% | 51% | 
7 | O=C1c2cc(Cl)c(Cl)cc2C(=O)N1CCCCc1ccccc1 |  | 50% | 35% | 

Continued, in another order:

Row | pIC50 [1] | inhibition [2] | inhibition [3] | Structure (SMILES) | further results
8 | 5.70 | 53% | 49% | O=C1c2c(Cl)c(Cl)c(Cl)c(Cl)c2C(=O)N1CCCCc1ccccc1 | 
9 | 5.46 | 42% | 3% | O=C1c2c(Cl)c(Cl)c(Cl)c(Cl)c2C(=O)N1CCCCCc1ccccc1 | 
10 | 5.59 |  |  | O=C1c2c(Cl)c(Cl)c(Cl)c(Cl)c2C(=O)N1c1ccccc1 | Activity [2]: inactive; Activity [3]: inactive
11 | 5.62 | 61% | 49% | CC(C)c1cccc(C(C)C)c1N1C(=O)c2c(Cl)c(Cl)c(Cl)c(Cl)c2C1=O | 
12 | 5.22 | 38% | 38% | O=C1c2c(Cl)c(Cl)c(Cl)c(Cl)c2C(=O)N1CCc1ccccc1 | 
13 | 5.35 | 59% | 52% | O=C1c2c(Cl)c(Cl)c(Cl)c(Cl)c2C(=O)N1CCCc1ccccc1 | 
